Compound activity from PubChem BioAssay.
CDK5 inh – CDK5/p35 (human) kinase inhibition | Q00535+Q15078 | Recombinant CDK5/p35, ADP-Glo luminescence, 60 min | inhibition, % at 10 µM | hit rate 0.01% among 330,000;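 active = highest replicate inhibition of at least 50% and at least 75% of replicates reaching 50%; inconclusive = only one of the two criteria met; inactive = both criteria failed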
Target sequence (Q00535 whole entry, looked up): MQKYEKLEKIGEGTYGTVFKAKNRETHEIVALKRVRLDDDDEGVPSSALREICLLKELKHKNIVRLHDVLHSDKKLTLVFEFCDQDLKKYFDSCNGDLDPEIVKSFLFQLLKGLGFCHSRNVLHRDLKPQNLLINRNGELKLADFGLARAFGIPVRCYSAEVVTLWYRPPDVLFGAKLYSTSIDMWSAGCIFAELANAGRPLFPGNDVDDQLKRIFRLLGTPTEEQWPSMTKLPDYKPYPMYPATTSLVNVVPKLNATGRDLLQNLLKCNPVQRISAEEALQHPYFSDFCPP
Target sequence (Q15078 whole entry, looked up): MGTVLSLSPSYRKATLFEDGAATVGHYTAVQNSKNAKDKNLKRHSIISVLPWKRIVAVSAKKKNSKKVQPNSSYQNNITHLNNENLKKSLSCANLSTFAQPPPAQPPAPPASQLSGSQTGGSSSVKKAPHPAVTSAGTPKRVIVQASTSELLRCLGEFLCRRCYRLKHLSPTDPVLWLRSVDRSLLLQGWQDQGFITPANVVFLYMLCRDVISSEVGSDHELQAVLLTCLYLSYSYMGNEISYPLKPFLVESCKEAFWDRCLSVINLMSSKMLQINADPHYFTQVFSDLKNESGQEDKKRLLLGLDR
dFosB activator – mouse delta FosB homodimer activation; P13346; hit rate 0.99% among 340,000; activation, % at 25 µM; purified delta FosB, TAMRA-CDK5 oligo fluorescence polarization; percent of positive-control signal above neutral wells; AID 493131;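 active = mean activation above about 17%, with every replicate also reaching it, limit read from the data, passing the limit was not always enough; inconclusive = only one of the two conditions met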
GSIS activator – GLuc luminescence reporter in INS-1E cells, primary screen for activators of glucose-dependent secretion of insulin; activation, % at 16.6 µM; AID 743287; hit rate 0.61% among 370,000; INS-1E GLuc reporter insulin secretion, 2-3 h;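 active = lowest replicate activation of at least 40%, so every replicate reaches that level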
HIV Env fusion – HIV envelope-mediated fusion inhibition. HeLa-JRFL Env/CEM21 cell fusion, luciferase. inhibition, % at 12.3 µM. hit rate 1.1% among 360,000. AID 651610;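 active = mean replicate inhibition score of at least 50 and every replicate individually at or above 50; inconclusive = only one of the two criteria met; inactive = mean below 50 and not all replicates reaching 50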
Cneo AK release – causes C. neoformans cell lysis; lysis activity, % at 15 µM; AID 651654; adenylate kinase release luminescence, 4 h; normalised: neutral wells 0, clomiphene wells 100; hit rate 0.2% among 360,000;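 active = mean lysis activity across replicates of at least 80%, whatever share of replicates individually reach that level; inactive = mean lysis activity below 80%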
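Material – Cryptococcus neoformans yeast cells · Quantity – 5 × 10^6 yeast cells/mL · Buffer or medium – YPD medium · Compound – single dose · Timing – 4 h static compound exposure, 37 °C, read 1 h post-reagent · Signal – adenylate kinase release luminescence · Read-out basis – lysis from increased AK signal · Benchmarks – Clomiphene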
PAX8 reporter – inhibitors of PAX8 transcriptional activity in RMG-I cells | inhibition, % at 12.6 µM | AID 652154 | hit rate 1.2% among 360,000 | RMG-I TPO-luciferase reporter, SteadyGlo, 24 h;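 active = mean replicate inhibition at least 60% with every replicate also reaching 60%; inconclusive = only one of the two criteria is met; inactive = mean below 60% and not all replicates reaching 60%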;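 note: luciferase light reporting Pax8 driven TPO promoter activity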
Hits are given with their value; [ ] = remark or other dose. An excerpt weighted towards active compounds, which were near 2.9% of everything screened.

How did COc1ccc(CCNC(=O)CCC(=O)c2cccs2)cc1OC do in these assays?
CDK5 inh: inactive; dFosB activator: inactive; GSIS activator: 103; HIV Env fusion: inactive; Cneo AK release: inactive

How did CCCN(C)C[C@@H]1Oc2ncc(C#CC3CC3)cc2C(=O)N([C@H](C)CO)C[C@@H]1C do in these assays?
GSIS activator: inactive; HIV Env fusion: inactive

Results for CCOc1ccc(NC2=CC(=O)C(=O)c3ccccc32)cc1 ?
CDK5 inh: inactive; dFosB activator: inactive; GSIS activator: inactive; HIV Env fusion: inactive; PAX8 reporter: inactive

How did Clc1ccccc1CSc1nnc(-c2ccccn2)n1Cc1ccco1 do in these assays?
CDK5 inh: inactive; dFosB activator: inactive; HIV Env fusion: 66; Cneo AK release: inactive

Results for COc1cccc(S(=O)(=O)N(C)C[C@@H]2OCc3ccccc3-c3c(n(C)c4ccccc34)C(=O)N([C@H](C)CO)C[C@@H]2C)c1 ?
GSIS activator: inactive; HIV Env fusion: 55[16.7 µM]; Cneo AK release: inactive; PAX8 reporter: 75

Results for CC(C)CC(=O)Nc1nnc(SCC(=O)NC2CCCC2)s1 ?
GSIS activator: 121; HIV Env fusion: inactive; Cneo AK release: inactive; PAX8 reporter: inactive

Results for COc1ccc2[nH]c3c(c2c1)CCC/C3=N\N ?
CDK5 inh: inactive; dFosB activator: inactive; GSIS activator: inactive; HIV Env fusion: inactive; Cneo AK release: inactive; PAX8 reporter: inactive

Results for O=C(CCCN1C(=O)/C(=C/c2cccs2)SC1=S)Nc1ccc(C(=O)O)cc1 ?
CDK5 inh: inactive; dFosB activator: inactive; GSIS activator: inactive; HIV Env fusion: inactive; PAX8 reporter: inactive

How did O=C(/C=C/c1ccccc1)N1CCOCC1 do in these assays?
CDK5 inh: inactive; dFosB activator: inactive; GSIS activator: inactive; HIV Env fusion: inactive; Cneo AK release: inactive; PAX8 reporter: inactive

What do the screens show for `COc1cccc(-c2cc(C(F)(F)F)nc(-n3cc(C)cn3)n2)c1`?
CDK5 inh: inactive; dFosB activator: inactive; GSIS activator: inactive; HIV Env fusion: inactive; PAX8 reporter: inactive

What do the screens show for `COc1cccc(CN2CC3(C2)CN(C(=O)C2CC2)[C@@H](CO)c2c3c3ccc(OC)cc3n2C)c1`?
GSIS activator: inactive

How did Cc1ccc(S(=O)(=O)Nc2ccc(NC(=O)Nc3cccc(C(F)(F)F)c3)cc2)cc1 do in these assays?
CDK5 inh: inactive; dFosB activator: inactive; GSIS activator: inactive; HIV Env fusion: inactive; PAX8 reporter: inactive

How did CCCN1[C@@H]2Cn3c(ccc(-c4cccnc4)c3=O)[C@H]1[C@@H](C(=O)NC1CCCC1)[C@@H]2CO do in these assays?
GSIS activator: inactive; Cneo AK release: inactive

What do the screens show for `COc1ccc(S(=O)(=O)Nc2ccc3c(c2)CC(=O)N([C@@H](C)CO)C[C@@H](C)[C@@H](CN(C)Cc2ccc(C(F)(F)F)cc2)O3)cc1`?
GSIS activator: inactive; HIV Env fusion: inactive; Cneo AK release: inactive; PAX8 reporter: inactive

Results for Cc1cc(C)n(CC(O)Cn2c3ccc(Br)cc3c3cc(Br)ccc32)c(=O)n1 (configuration not stated) ?
CDK5 inh: inactive; dFosB activator: 20; HIV Env fusion: inactive

What do the screens show for `Cc1c(C(=O)OCC(O)=C(C#N)c2nc3ccccc3[nH]2)oc2ccc(Br)cc12`?
CDK5 inh: inactive; dFosB activator: inactive; HIV Env fusion: inactive

Results for CCN(CC)S(=O)(=O)c1ccc(NC(=O)Nc2cccc(C(F)(F)F)c2)cc1 ?
CDK5 inh: inactive; dFosB activator: inactive; HIV Env fusion: 96.3; Cneo AK release: inactive
